2 compounds from ChEMBL document CHEMBL4007396, “New diphenylmethane derivatives as peroxisome proliferator-activated receptor alpha/gamma dual agonists endowed with anti-proliferative effects and mitochondrial activity” (Eur J Med Chem, 2017) can be followed below.

The target in data set [1] is T1, Peroxisome proliferator-activated receptor alpha (Homo sapiens, UniProt Q07869).
T1 sequence (Q07869 whole entry): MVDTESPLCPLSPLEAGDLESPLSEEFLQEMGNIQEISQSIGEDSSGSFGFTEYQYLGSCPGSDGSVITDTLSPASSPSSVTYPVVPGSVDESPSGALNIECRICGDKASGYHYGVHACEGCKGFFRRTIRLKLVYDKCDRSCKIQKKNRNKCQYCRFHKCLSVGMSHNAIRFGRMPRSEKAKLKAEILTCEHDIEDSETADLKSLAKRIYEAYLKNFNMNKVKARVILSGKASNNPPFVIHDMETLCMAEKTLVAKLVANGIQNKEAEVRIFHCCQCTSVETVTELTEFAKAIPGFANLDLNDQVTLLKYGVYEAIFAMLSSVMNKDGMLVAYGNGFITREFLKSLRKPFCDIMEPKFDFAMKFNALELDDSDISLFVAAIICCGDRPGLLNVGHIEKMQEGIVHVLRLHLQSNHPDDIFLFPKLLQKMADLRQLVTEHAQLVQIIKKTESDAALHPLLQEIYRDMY
As to the kind of experiment: Transactivation of GAL4-fused human PPARalpa LBD expressed in human HepG2 cells after 20 hrs by luciferase reporter gene assay. The format is cell-based. On the technique in general: A reporter such as luciferase makes a cellular process visible.

Data set [2] concerns HT-29. The data set is described as follows: Growth inhibition of human HT-29 cells assessed as cell vitality at 10 uM after 48 hrs by hemocytometry relative to control. The arrangement: scale not given: the % may be the effect or the level left. The format is functional. The gist of the method:
(§1)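 Exponentially growing HT-29 colon adenocarcinoma cells (D-MEM, 10% FBS, 37 °C, 5% CO2) exposed to vehicle (DMSO, final <0.1%) or 1, 5 and 10 μM compound in 10% FBS medium for 24, 48 and 72 hs; cells washed, trypsinized and counted by Bürker hemocytometer, three counts per well. Viability relative to vehicle; mean ± SD of three independent experiments in duplicate.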

Data set [3] concerns the target T2, Peroxisome proliferator-activated receptor alpha (Homo sapiens) (UniProt Q07869).
T2 sequence (whole entry): T1 sequence (Q07869 whole entry)
The data set is described as follows: Agonist activity at PPARalpha assessed as induction of positive regulatory loop based receptor transcriptional activation by measuring upregulation of PPARalpha protein expression level in human HepG2 cells at 1 uM after 48 hrs by Western blot method. The format is cell-based. Put shortly: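 HepG2 serum-depleted 24 h, then treated 48 h with 1 μM compound (Wy-14,643 at 50 μM as reference). Nitrocellulose immunoblots probed for CAC, CPT1 or PPARα with β-actin loading control, chemiluminescent detection; band densitometry expressed as fold change versus untreated cells; three independent experiments.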

The nature of data set [4]: Growth inhibition of HEK293T cells assessed as cell vitality at 10 uM after 48 hrs by hemocytometry relative to control. It is filed as cell-based, HEK-293T. The conditions noted are these: human, read-out: Activity. Put shortly:
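HEK293T grown in DMEM with 10% FBS, penicillin-streptomycin and L-glutamine, exposed 48 h to 10 μM compound (DMSO under 0.1% final) alongside HT-29. Cells trypsinized and counted on a Bürker hemocytometer, three counts per well; viability relative to vehicle-treated cells; three independent experiments in duplicate, mean ± SD.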

Data set [5] deals with T3, Bile acid receptor (Homo sapiens) (UniProt Q96RI1).
T3 sequence (whole entry): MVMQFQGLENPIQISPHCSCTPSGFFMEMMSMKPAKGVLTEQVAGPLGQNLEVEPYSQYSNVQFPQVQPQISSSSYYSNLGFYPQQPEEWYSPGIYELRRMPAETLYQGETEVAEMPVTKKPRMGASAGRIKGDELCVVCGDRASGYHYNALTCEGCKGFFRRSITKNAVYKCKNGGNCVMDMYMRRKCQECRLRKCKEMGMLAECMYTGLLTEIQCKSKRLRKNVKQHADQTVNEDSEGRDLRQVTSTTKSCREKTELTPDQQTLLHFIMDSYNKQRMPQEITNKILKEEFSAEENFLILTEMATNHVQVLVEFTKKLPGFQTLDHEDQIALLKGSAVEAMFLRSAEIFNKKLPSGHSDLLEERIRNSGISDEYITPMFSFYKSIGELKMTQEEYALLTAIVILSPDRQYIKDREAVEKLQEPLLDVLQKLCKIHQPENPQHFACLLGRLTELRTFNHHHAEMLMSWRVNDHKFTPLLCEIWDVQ
The data set is described as follows: Agonist activity at GAL4-fused human FXR LBD expressed in human HepG2 cells up to 2 uM after 20 hrs by luciferase reporter gene assay. The format is cell-based. Put shortly: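 HepG2 in MEM/10% FBS, calcium-phosphate co-transfection 24 h after seeding with GAL4-FXR-LBD (30 ng), pGAL5TKpGL3 luciferase reporter (100 ng) and pCMVβgal (250 ng); 4 h later, 20 h ligand exposure in triplicate. Luciferase normalized to β-galactosidase (ONPG); efficacy as % of maximal fold induction of chenodeoxycholic acid reference; tested up to 2 μM.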

Data set [6] has as its target T2, Peroxisome proliferator-activated receptor alpha (Homo sapiens). As to the kind of experiment: Agonist activity at PPARalpha in human HepG2 cells assessed as increase in CPT1 mRNA level at 1 uM after 24 hrs by RT-PCR method. It is filed as cell-based. The gist of the method:
(§2)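 Serum-free HepG2 exposed 24 h to 1 μM test agent (Wy-14,643 reference at 50 μM). RNA extracted from 1x10⁶ cells; TaqMan real-time RT-PCR for CAC, CPT1 or PPARα, normalized to β-actin. Mean ± SD of three independent duplicate experiments; one-way ANOVA with Bonferroni test.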

In the next data set the test system is HEK-293T. As to the kind of experiment: Effect on p21waf1/cip1 protein expression in HEK293T cells at 10 uM after 48 hrs by Western blot method. It is filed as cell-based. The note with it: human. The gist of the method:
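HT-29 or HEK293T cells in DMEM/10% FBS treated 48 h with 10 μM compound (DMSO vehicle, final below 0.1%). RIPA lysates (with protease inhibitors), 80 μg protein per lane immunoblotted for p21waf1/cip1 with β-actin loading control; densitometric p21/β-actin ratio, mean ± SD of at least three independent experiments.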
(In general: In western blotting, separated proteins are transferred to a membrane and probed.)

Data set [7] addresses T2, Peroxisome proliferator-activated receptor alpha (Homo sapiens). As to the kind of experiment: Agonist activity at PPARalpha in human HepG2 cells assessed as increase in CAC mRNA level at 1 uM after 24 hrs by RT-PCR method. The format is cell-based. The gist of the method:
as §2

Data set [8] concerns HT-29. The data set is described as follows: Growth inhibition of human HT-29 cells assessed as cell vitality at 5 uM up to 72 hrs by hemocytometry relative to control. It is filed as functional. On the set-up: scale not given: the % may be the effect or the level left. The gist of the method:
as §1

Data set [9] deals with T2, Peroxisome proliferator-activated receptor alpha (Homo sapiens). As to the kind of experiment: Agonist activity at PPARalpha in human HepG2 cells assessed as increase in mitochondrial mass at 1 uM by CellLight Mitochondria-GFP staining based fluorescent microscopic method relative to control. The format is cell-based. The gist of the method:
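Serum-free HepG2 at 60% confluence transduced with Mitochondria-GFP BacMam 2.0 (50 particles/cell) and given 1 μM compound or 50 μM Wy-14,643 for 24 h. Imaged at 20x with GFP filters (ex 485/em 535 nm); separately, SDS/Tris pH 7.5 lysates read at ex 475, em 500-550 nm. Mean ± SD of three experiments, ANOVA/Bonferroni.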

The subject of data set [10] is HT-29. As to the kind of experiment: Growth inhibition of human HT-29 cells assessed as cell vitality at 5 to 10 uM up to 72 hrs by hemocytometry relative to control. The arrangement: scale not given: the % may be the effect or the level left. It is filed as functional. The gist of the method: as §1

SMILES strings stand for the structures. Activity calls are given as the source filed them. No cut-off for these calls is given here.

For the compound `C[C@H](Oc1ccc(Cc2ccc(OCc3coc(-c4ccccc4)n3)cc2)cc1)C(=O)O`, the EC50 in data set [1] is 46 nM. The Activity with HT-29 [2] was 40%; with HEK-293T it was “Non-Toxic”; in the data set with HT-29 [8], 45%; in data set [9], 30%. Also, the outcome in data set [3], in [6] and in data set [7] was Active. Also, the viability at 48 h, 10 µM in data set [4] was determined as 75%. Moreover, the outcome in data set [5] was inactive.

Consider `C[C@@H](Oc1ccc(Cc2ccc(OCc3coc(-c4ccccc4)n3)cc2)cc1)C(=O)O`, for which the concentration for a half-maximal effect (EC50) in [1] stood at 42 nM. The outcome in data set [3], in data set [6] and in [7] was Active. Moreover, the Activity is 40 - 60% in the data set with HT-29 [10], “Non-Toxic” with HEK-293T and 30% in data set [9]. In addition, the outcome in data set [5] was inactive.

By EC50 is commonly meant the concentration that produces a half-maximal response.
